{"data": "Measured values gathered from unrelated publications", "note": "Each line is one published result; the experiments were not run side by side."}
{"SMILES": "CCS(=O)(=O)c1nc(C)cc(-c2ccccc2)n1", "tested on": "HEK-293T", "assay": "cell growth or viability, ATP luminescence", "setting": "24 h", "quantity": "CC50", "value": "> 60 µM"}
{"SMILES": "CC(=O)O[C@@]12CO[C@@H]1C[C@H](O)[C@@]1(C)C(=O)[C@H](O)C3=C(C)[C@@H](OC(=O)[C@H](O)[C@@H](NC(=O)OC(C)(C)C)c4ccccc4)C[C@@](O)([C@@H](OC(=O)c4ccccc4)[C@H]21)C3(C)C", "test system": "male Kunming mouse, lung", "setting": "oral, 20 mg/kg", "quantity": "MRT", "value": "1.8 h"}
{"SMILES": "CCN1CCN(Cc2ccc(NC(=O)c3ccc(C)c(NC(=O)c4cncc(-c5cccs5)c4)c3)cc2C(F)(F)F)CC1", "test system": "mouse, plasma", "setting": "intraperitoneal, 20 mg/kg, single dose", "quantity": "MRT", "value": "3.52 h"}
{"SMILES": "CCCCCNC[C@H](O)c1cc(Cl)cc2c1-c1ccc(Cl)cc1C2", "tested on": "HepG2", "assay": "cell growth or viability", "setting": "48 h", "quantity": "CC50", "value": "6.3 µM"}
{"SMILES": "CCOc1ccc(N(C)S(=O)(=O)c2cc(Cl)sc2C(=O)Nc2cc(Cl)cc(C(=O)O)c2)cc1OC", "test system": "male C57BL/6 mouse, brain", "setting": "intraperitoneal, 10 mg/kg", "quantity": "MRT(0-inf)", "value": "0.854 h"}
{"SMILES": "CCCCCCCCNCC(O)c1cc(Cl)cc2c1-c1ccc(Cl)cc1C2 (racemic)", "tested on": "HepG2", "assay": "cell growth or viability", "setting": "48 h", "quantity": "CC50", "value": "5.9 µM"}
{"SMILES": "C=CS(=O)(=O)c1ccc(Nc2nc(OCC3CCCCC3)c3nc[nH]c3n2)cc1", "test system": "male BALB/c mouse, plasma", "setting": "intraperitoneal, 20 mg/kg, single dose", "quantity": "MRT(0-t)", "value": "2.26 h"}
{"SMILES": "CC[S+]([O-])c1nc(-c2cccc(OCc3ccccc3)c2)cc(C(F)(F)F)n1 (centres unmarked)", "tested on": "HEK-293T", "assay": "cell growth or viability, ATP luminescence", "setting": "24 h", "quantity": "CC50", "value": "20 µM"}
